Data on four compounds can be found in ChEMBL document CHEMBL3352788, “Characterization of selective exosite-binding inhibitors of matrix metalloproteinase 13 that prevent articular cartilage degradation in vitro” (J Med Chem, 2014).

Common to all, as to type: ADME
For one data set, the target named is CYP2B6 (Homo sapiens, UniProt P20813). Put plainly: (§1) Inhibition of CYP2B6 (unknown origin) using bupropion substrate at 20 uM. As to conditions: probe bupropion. A digest of the protocol: (§2)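 Human liver microsomes with probe substrate and an NADPH-regenerating system in 0.1 M potassium phosphate pH 7.4 at 37 °C, run in duplicate. Inhibitor at 0–20 μM (0–2.5 μM for one compound), eight concentrations. Reactions were stopped with acetonitrile/formic acid containing isotope-labelled internal standard, and metabolite area ratios were compared with and without inhibitor. IC50 was taken by linear interpolation between bracketing concentrations.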

In a further data set the target is CYP2C9 (Homo sapiens, UniProt P11712). Kind of data set: (§3) Inhibition of CYP2C9 (unknown origin) using diclofenac substrate at 20 uM. As to conditions: probe diclofenac. A digest of the protocol:
as §2

The target of another data set is T1, Cytochrome P450 1A2 (Homo sapiens, UniProt P05177).
T1 sequence (P05177 whole entry): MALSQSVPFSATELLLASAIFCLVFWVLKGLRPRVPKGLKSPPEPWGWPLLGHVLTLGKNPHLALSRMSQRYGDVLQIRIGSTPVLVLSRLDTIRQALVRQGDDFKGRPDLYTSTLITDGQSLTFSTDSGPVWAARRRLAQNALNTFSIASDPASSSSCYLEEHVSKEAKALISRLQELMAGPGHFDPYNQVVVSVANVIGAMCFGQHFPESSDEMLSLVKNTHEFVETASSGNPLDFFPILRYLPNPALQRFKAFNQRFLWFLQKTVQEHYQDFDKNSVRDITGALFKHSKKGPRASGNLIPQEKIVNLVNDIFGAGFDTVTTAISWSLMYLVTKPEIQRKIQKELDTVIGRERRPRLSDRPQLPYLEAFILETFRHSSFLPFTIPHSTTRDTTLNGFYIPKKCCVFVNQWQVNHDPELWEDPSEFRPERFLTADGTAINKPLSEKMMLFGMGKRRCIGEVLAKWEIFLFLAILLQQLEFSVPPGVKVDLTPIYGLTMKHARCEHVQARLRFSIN
Put plainly: Inhibition of CYP1A2 (unknown origin) using tacrin substrate at 20 uM. As to conditions: 20 µM. In short, it runs like this: as §2

The target of another data set is T2, Cytochrome P450 2B6 (Homo sapiens, UniProt P20813).
T2 sequence (P20813 whole entry): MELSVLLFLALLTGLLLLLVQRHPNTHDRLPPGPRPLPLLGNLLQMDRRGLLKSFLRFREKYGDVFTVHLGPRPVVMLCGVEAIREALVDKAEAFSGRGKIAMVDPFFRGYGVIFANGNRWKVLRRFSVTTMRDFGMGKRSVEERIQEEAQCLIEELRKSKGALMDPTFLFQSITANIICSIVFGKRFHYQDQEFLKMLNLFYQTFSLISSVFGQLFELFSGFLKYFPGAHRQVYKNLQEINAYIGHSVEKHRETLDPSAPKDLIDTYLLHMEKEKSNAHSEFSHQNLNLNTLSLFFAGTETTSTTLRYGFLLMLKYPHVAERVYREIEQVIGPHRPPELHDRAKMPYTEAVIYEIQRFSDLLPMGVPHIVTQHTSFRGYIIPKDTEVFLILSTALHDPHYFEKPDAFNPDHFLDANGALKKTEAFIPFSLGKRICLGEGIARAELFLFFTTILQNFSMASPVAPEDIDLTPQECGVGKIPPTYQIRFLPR
The data set is described as §1. As to conditions: 20 µM. A digest of the protocol:
as §2

The target in the next data set is Cytochrome P450 2C9 (Homo sapiens, UniProt P11712). The description is as §3. As to conditions: 20 µM. In short, it runs like this:
as §2

The target of data set [1] is T3, CYP3A4 (Homo sapiens, UniProt P08684). Put plainly: Inhibition of CYP3A4 (unknown origin) using midazolam substrate at 2.5 uM. As to conditions: probe midazolam. In short, it runs like this:
as §2

The target in data set [2] is T3, CYP3A4. Put plainly: Inhibition of CYP3A4 (unknown origin) using testosterone substrate at 2.5 uM. As to conditions: probe testosterone. In short, it runs like this: as §2
For the next data set, the system named is Liver microsome. Kind of data set: Half life in human liver microsomes by LC-MS/MS analysis. A digest of the protocol:
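Compound at 1 μM with 1 mg/mL liver microsomes in 100 mM potassium phosphate pH 7.4 at 37 °C with shaking. Reaction started with 1 mM NADPH (final). Aliquots were taken at 0, 5, 10, 20, 40 and 60 min and quenched in acetonitrile. Parallel incubations without NADPH were run.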
(Microsomes from liver hold many membrane-bound enzymes, among them those of drug oxidation.)

Bounds are passed on as bounds.

T3 sequence (P08684 whole entry): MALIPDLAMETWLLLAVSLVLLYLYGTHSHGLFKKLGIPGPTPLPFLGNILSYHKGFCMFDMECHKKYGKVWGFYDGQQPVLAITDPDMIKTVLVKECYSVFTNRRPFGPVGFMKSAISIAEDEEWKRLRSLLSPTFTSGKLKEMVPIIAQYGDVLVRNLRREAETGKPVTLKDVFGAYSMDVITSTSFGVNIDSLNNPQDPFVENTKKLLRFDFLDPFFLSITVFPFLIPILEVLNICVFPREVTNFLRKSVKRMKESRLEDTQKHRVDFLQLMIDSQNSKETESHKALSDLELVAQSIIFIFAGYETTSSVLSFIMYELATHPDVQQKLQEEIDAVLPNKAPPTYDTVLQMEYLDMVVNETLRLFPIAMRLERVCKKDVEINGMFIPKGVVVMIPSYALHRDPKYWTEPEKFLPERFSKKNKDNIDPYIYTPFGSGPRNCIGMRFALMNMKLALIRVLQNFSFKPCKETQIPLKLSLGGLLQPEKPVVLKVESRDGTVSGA
Sequence of Cytochrome P450 2C9 (P11712 whole entry): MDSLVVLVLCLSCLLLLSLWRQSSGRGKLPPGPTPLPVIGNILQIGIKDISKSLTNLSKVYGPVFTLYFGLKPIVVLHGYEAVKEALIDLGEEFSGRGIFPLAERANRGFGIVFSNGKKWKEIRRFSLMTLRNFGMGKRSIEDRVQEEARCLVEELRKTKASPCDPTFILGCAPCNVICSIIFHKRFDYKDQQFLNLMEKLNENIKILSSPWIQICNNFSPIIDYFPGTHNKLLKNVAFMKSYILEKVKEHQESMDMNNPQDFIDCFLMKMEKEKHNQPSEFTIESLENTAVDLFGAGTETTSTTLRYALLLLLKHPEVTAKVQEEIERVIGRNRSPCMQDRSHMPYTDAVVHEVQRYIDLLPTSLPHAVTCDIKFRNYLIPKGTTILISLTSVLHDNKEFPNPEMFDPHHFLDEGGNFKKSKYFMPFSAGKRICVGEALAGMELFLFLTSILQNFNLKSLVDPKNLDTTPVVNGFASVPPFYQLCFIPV
Sequence of CYP2C9 (P11712 whole entry): as above

A word on the inhibition: it is the change of the read-out against control, counted positive when it falls. For the compound `COC(=O)c1ccc(CSc2nc3c(c(=O)[nH]2)CCC3)cc1`, the inhibition at 20 µM against CYP2B6 is less than 50%; against CYP2C9, 17%.
Consider `Cc1cc(CNC(=O)c2cc(C(=O)NCc3ccc(F)c(C)c3)ncn2)ccc1F`, for which the inhibition (INH) on Cytochrome P450 1A2, on Cytochrome P450 2B6 and against Cytochrome P450 2C9 was greater than 10% in each case.
For the compound `Cn1c(=O)n(Cc2ccc(C(=O)O)cc2)c(=O)c2cc(C#CCc3ccccc3)ccc21`, the inhibition at 2.5 µM at CYP3A4 [1] and against CYP3A4 [2] was less than 50% each time.
In the case of `Oc1nc(SCc2ccc(Cl)cc2)nc2c1CCC2`, the t1/2 with Liver microsome was 10.4 min.
